In ChEMBL document CHEMBL1128250, “Structure-activity studies of 2,3,4,4a,5,9b-hexahydroindeno[1,2-c]pyridines as antispermatogenic agents for male contraception” (1995):
Several values for one entry are separate records, joined by “and”; a condition that tells them apart may be missing. Equal entries are not always repeated.

Key:
[1] = system: Mus musculus; assay: Tested for its effect on testes weight 3 days after single oral dose (3 mg/kg); format: functional, Testis
Method in brief: (§1)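 Male CD-1 (ICR) mice, 7 weeks old on arrival, 5 per dose, single gavage of 10 mL/kg on day 0. Vehicle was 0.15 M acetate buffer pH 5, ethanol/Tween-20/water 3:7:90, or 1% Tween-20. Mice were killed with CO2 at 72 h and testes weighed and scored for spermatogenic index (0–6 scale). Results are % reduction versus the vehicle control. Dunnett's one-tailed t-test.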

[2] = system: Mus musculus; assay: Tested for its effect on spermatogenic index 3 days after single sub cutaneous dose (10 mg/kg); format: functional
Method in brief: (§2)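 Single subcutaneous injection, 10 mL/kg, to male CD-1 mice (5 per dose) in ethanol/Tween-20/water (3:7:90, v/v/v) on day 0. Mice were killed at 72 h; testes were weighed and histology scored for spermatogenic index (0–6). Results are % reduction from the vehicle control, with a 30 mg/kg positive control group. Dunnett's one-tailed t-test.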

[3] = system: Mus musculus; assay: Tested for its effect on spermatogenic index 3 days after single sub cutaneous dose (3 mg/kg); format: functional; method in brief: as §2
[4] = system: Mus musculus; assay: Tested for its effect on testes weight 3 days after single sub cutaneous (10 mg/kg); format: functional, Testis; method in brief: as §2
[5] = system: Mus musculus; assay: Tested for its effect on testes weight 3 days after single oral dose (10 mg/kg); format: functional, Testis
Method in brief: (§3)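 CD-1 outbred Swiss albino male mice, 5 per dose, single gavage on day 0 at 10 mL/kg. Vehicle was 0.15 M acetate buffer pH 5, ethanol/Tween-20/water (3:7:90), or 1% Tween-20 in water. CO2 euthanasia 72 h later. Testes weighed and histologically scored (spermatogenic index 0–6). Values are % reduction versus the assay's vehicle control. Positive control was 30 mg/kg of the parent compound. Significance by Dunnett's one-tailed t-test, p < 0.05.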

[6] = system: Mus musculus; assay: Tested for its effect on testes weight 3 days after single oral dose (30 mg/kg); format: functional, Testis; method in brief: as §3
[7] = system: Mus musculus; assay: Tested for its effect on spermatogenic index 3 days after single oral dose (30 mg/kg); format: functional; method in brief: as §3
[8] = system: Mus musculus; assay: Tested for its effect on testes weight 3 days after single sub cutaneous dose (30 mg/kg); format: functional, Testis; method in brief: as §2
[9] = system: Mus musculus; assay: Tested for its effect on spermatogenic index 3 days after single oral dose (10 mg/kg); format: functional; method in brief: as §1
[10] = system: Mus musculus; assay: Tested for its effect on spermatogenic index 3 days after single oral dose (3 mg/kg); format: functional; method in brief: as §1
[11] = system: Mus musculus; assay: Tested for its effect on testes weight 3 days after single sub cutaneous dose (3 mg/kg); format: functional, Testis; method in brief: as §2
[12] = system: Mus musculus; assay: Tested for its effect on spermatogenic index 3 days after single oral dose (90 mg/kg) in mice; format: functional; method in brief: as §3
[13] = system: Mus musculus; assay: Tested for its effect on mouse testes weight 3 days after single oral dose (90 mg/kg); format: functional, Testis; method in brief: as §3
[14] = system: Mus musculus; assay: Tested for its effect on spermatogenic index 3 days after single oral dose (3 mg/kg),; format: functional; method in brief: as §1
[15] = system: Mus musculus; assay: Tested for its effect on spermatogenic index 3 days after single oral dose (90 mg/kg),; format: functional; method in brief: as §3
[16] = system: Mus musculus; assay: Tested for its effect on testes weight 3 days after single oral dose (90 mg/kg); format: functional, Testis; method in brief: as §3
[17] = system: Mus musculus; assay: Tested for its effect on spermatogenic index 3 days after single oral dose (90 mg/kg); format: functional; method in brief: as §3
[18] = system: Mus musculus; assay: tested for its effect on spermatogenic index 3 days after single oral dose (30 mg/kg); format: functional
Method in brief: (§4)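 Male CD-1 (ICR)BR outbred Swiss albino mice, 5/dose, single oral gavage dose (10 mL/kg) on day 0 in acetate buffer pH 5 or Tween-20-based vehicle; killed 72 h later. Testis cross-sections scored histologically on a 0–6 spermatogenic index (Sertoli only to >100 late spermatids/tubule). Reported as % reduction versus vehicle control; Dunnett's one-tailed t-test.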

[19] = system: Mus musculus; assay: tested for its effect on testes weight 3 days after single oral dose (30 mg/kg); format: functional, Testis
Method in brief: (§5)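 Male CD-1 (ICR)BR outbred Swiss albino mice, 5/dose, given one oral gavage dose (10 mL/kg) on day 0 in 0.15 M acetate buffer pH 5, ethanol/Tween-20/water (3:7:90), or 1% Tween-20 in water; vehicle and positive-control groups in each assay. Killed by CO2 72 h later; testes weighed. Expressed as % reduction versus vehicle control; Dunnett's one-tailed t-test.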

[20] = system: Mus musculus; assay: tested for its effect on spermatogenic index 3 days after single oral dose (10 mg/kg); format: functional; method in brief: as §4
[21] = system: Mus musculus; assay: tested for its effect on testes weight 3 days after single oral dose (90 mg/kg); format: functional, Testis; method in brief: as §5
[22] = system: Mus musculus; assay: Tested for its effect on spermatogenic index 3 days after single oral dose (10 mg/kg),; format: functional; method in brief: as §3

Compound	Reduction [5] [%]	Reduction [6] [%]	Reduction [7]	Reduction [15] [%]	Reduction [16] [%]	also measured
CCCOC(=O)c1ccc([C@@H]2c3cc(C)ccc3[C@H]3CN(CC)CC[C@@H]23)cc1.Cl	3	31	56% and 43%			Reduction [1]: 11%; Reduction [2]: 13%; Reduction [3]: -1%; Reduction [4]: 10%; Reduction [8]: 17%; Reduction [9]: 33%; Reduction [10]: 2%; Reduction [11]: 7%
CCN1CC[C@H]2[C@@H](c3ccc(C)cc3)c3cc(C)ccc3[C@H]2C1.Cl						Reduction [12]: -9%; Reduction [13]: 2%
CCN1CC[C@H]2[C@H](c3ccc(C(=O)O)cc3)c3cc(C)ccc3[C@H]2C1.Cl (stereo in doubt; 10k)	24	28	51% and 35%			Reduction [1]: 13%; Reduction [2]: 27%; Reduction [3]: 8%; Reduction [4]: -3%; Reduction [8]: 17%; Reduction [9]: 36%; Reduction [14]: 2%; Reduction [11]: 5%
Cc1ccc([C@@H]2c3cc(C)ccc3[C@H]3CNCC[C@@H]23)cc1.Cl				-5	-3	
CCN1CC[C@H]2[C@H](c3ccc(C(=O)O)cc3)c3cc(C)ccc3[C@H]2C1.Cl (stereo in doubt; (l)-10k)					-7	Reduction [17]: 0%
CCN1CC[C@H]2[C@H](c3ccc(C(=O)O)cc3)c3cc(C)ccc3[C@H]2C1.Cl (stereo in doubt; (d)-10k)	26	16	67%		27	Reduction [1]: -5%; Reduction [9]: 40%; Reduction [17]: 70%; Reduction [10]: 21%
CCN1CCC(C(c2ccc(C)cc2)c2cccc(C)c2)CC1.Cl (centres undefined)		9	-5%			Reduction [1]: 2%; Reduction [14]: 2%
CCN1CC[C@H]2[C@H](c3ccc(C#N)cc3)c3cc(C)ccc3[C@H]2C1.Cl				-4	13	
CCN1CC[C@@H]2[C@@H](c3ccc(C)cc3)c3cc(C)ccc3[C@H]2C1.Cl				0	-18	
CCN1CCC(C(O)(c2ccc(C)cc2)c2ccc(C)cc2)CC1.Cl				0	-21	
CCN1CC[C@H]2[C@H](c3ccc(CO)cc3)c3cc(C)ccc3[C@H]2C1.Cl	13	23	57%	-5	4	Reduction [8]: 6%; Reduction [9]: 20%
CCN1CC[C@H]2[C@H](c3cccc(C)c3)c3cc(C)ccc3[C@H]2C1.Cl				-9	-11	
CCN1CCC(=C(c2ccc(C)cc2)c2cccc(C)c2)CC1.Cl				0	-5	
Cc1ccc([C@@H]2c3cc(C)ccc3[C@H]3CN(C)CC[C@@H]23)cc1.Cl				-3	8	Reduction [18]: 38%; Reduction [19]: 18%; Reduction [20]: 26%; Reduction [21]: 7%
CCc1ccc2c(c1)[C@@H](c1ccc(C(=O)OC)cc1)[C@@H]1CCN(CC)C[C@H]21.Cl	0	8	23%			Reduction [1]: -18%; Reduction [9]: -4%; Reduction [14]: 4%
CCN1CCC(C(O)c2ccc(C)cc2)C(c2ccc(C)cc2)C1.Cl (stereo in doubt; 16b)				0	0	
CCN1CC[C@H]2[C@H](c3ccc(C)cc3)c3ccccc3[C@H]2C1.Cl	5	3	20%		20	Reduction [22]: 0%; Reduction [17]: 35%
CCCN1CC[C@H]2[C@H](c3ccc(C)cc3)c3cc(C)ccc3[C@H]2C1.Cl				0	11	
CCN1CC[C@H]2[C@H](c3ccccc3C)c3cc(C)ccc3[C@H]2C1.Cl				-9	3	
CCN1CCC(C(O)c2ccc(C)cc2)C(c2ccc(C)cc2)C1.Cl (stereo in doubt; 16a)					-9	
CCN1CC[C@H]2[C@H](c3ccc(C=O)cc3)c3cc(C)ccc3[C@H]2C1.Cl	6	7	31% and 30%			Reduction [1]: 7%; Reduction [8]: -4%; Reduction [9]: 2%; Reduction [14]: 0%
CCN1CC[C@H]2[C@H](c3ccccc3)c3ccccc3[C@H]2C1.Cl				2	-2	
CCN1CC[C@H]2[C@H](c3ccc(F)cc3)c3cc(C)ccc3[C@H]2C1.Cl				-5	5	
Cc1ccc([C@@H]2c3cc(C)ccc3[C@H]3CN(C(C)C)CC[C@@H]23)cc1.Cl	7	15	28%		23	Reduction [22]: 10%; Reduction [17]: 45%
CCN1CC[C@H]2[C@H](c3ccc(O)cc3)c3cc(C)ccc3[C@H]2C1.Cl				-5	-1	
CCc1ccc2c(c1)[C@@H](c1ccc(C)cc1)[C@@H]1CCN(CC)C[C@H]21.Cl	2	26	33%			Reduction [1]: 3%; Reduction [9]: 7%; Reduction [14]: -2%
CCN1CC[C@H]2[C@H](c3ccccc3)c3cc(C)ccc3[C@H]2C1.Cl				-9	-8	
